Laboratory results as given in ChEMBL document CHEMBL4017491, “Phthalazino[1,2-b]quinazolinones as p53 Activators: Cell Cycle Arrest, Apoptotic Response and Bak-Bcl-xl Complex Reorganization in Bladder Cancer Cells” (J Med Chem, 2017).
Activity calls are given as the source filed them. The calls are words filed in the database; no cut-off is given here.

How the values were obtained:
Escherichia coli = experiment: Induction of DNA damage in Escherichia coli pBR322 DNA assessed as effect on mobility rate at 1 to 10 uM after 1 hr by DNA relaxation assay
How it was run: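 Plasmid pBR322 incubated 1 h with 1–10 μM in 5 mM Tris-HCl, 50 mM NaCl, pH 7.2. Samples run on 1.5% agarose and stained with 0.5 μg/mL ethidium bromide. Lane controls: 1% DMSO (negative) and ethidium bromide (positive).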

T-24 [1] = experiment: Effect on Bcl-xl protein expression in human T24 cells at 1 to 10 uM after 24 hrs by Western bot method; type: functional, cell-based
How it was run: (§1)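 T24 cells, 3 × 10^5 per well, grown to 85−95% confluence, then exposed to 0−10 μM for 24 h. Whole-cell extracts in sample buffer run on SDS-polyacrylamide gels and transferred to nitrocellulose. Blots probed with primary antibodies and AP-linked anti-rabbit IgG, detected by ECL. Blots stripped and reprobed for β-actin as loading control.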

[2] = molecular target: Cellular tumor antigen p53 (Homo sapiens) (UniProt P04637); experiment: Activation of p53 in human T24 cells assessed as increase in p21 protein expression after 24 hrs by Western blot analysis; type: cell-based
Sequence of Cellular tumor antigen p53 (Homo sapiens) (P04637 whole entry, looked up): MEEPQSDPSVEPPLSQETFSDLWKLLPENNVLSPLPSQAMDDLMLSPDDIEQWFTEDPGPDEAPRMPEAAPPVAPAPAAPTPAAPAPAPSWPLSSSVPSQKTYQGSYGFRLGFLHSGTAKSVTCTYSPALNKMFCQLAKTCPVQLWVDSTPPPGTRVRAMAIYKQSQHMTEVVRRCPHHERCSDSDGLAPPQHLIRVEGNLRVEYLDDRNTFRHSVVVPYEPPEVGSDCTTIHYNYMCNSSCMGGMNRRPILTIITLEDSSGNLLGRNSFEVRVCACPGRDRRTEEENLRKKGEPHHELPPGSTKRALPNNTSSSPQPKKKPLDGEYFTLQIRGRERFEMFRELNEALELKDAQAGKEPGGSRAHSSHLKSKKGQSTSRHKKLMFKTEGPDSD

HeLa = experiment: Antiproliferative activity against human HeLa cells by MTT assay; type: functional, cell-based
How it was run: (§2)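 Cell lines cultured in RPMI 1640 with 10% FBS. Viability read by MTT (5 mg/mL, 4 h at 37 °C), with formazan dissolved in DMSO and absorbance taken at 490 nm. Viability (%) = A490 treated / A490 control × 100. IC50 taken from dose-response curves, from three independent experiments each run in triplicate.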

T-24 [3] = experiment: Induction of apoptosis in human T24 cells assessed as early apoptotic cells at 1 uM by Annexin V-FITC/propidium iodide based flow cytometric analysis (reference value: 1.79%); type: functional
[4] = molecular target: Cellular tumor antigen p53 (Homo sapiens) (UniProt P04637); experiment: Activation of p53 in human T24 cells assessed as increase in p21 level up to 10 uM after 24 hrs by Western blot analysis; type: cell-based; how it was run: as §1
T-24 [5] = experiment: Effect on cell cycle distribution in human T24 cells assessed as early apoptotic cells at 1 uM after 1 hr by Annexin V-FITC/propidium iodide staining based FACS analysis relative to control; type: functional
T-24 [6] = experiment: Induction of apoptosis in human T24 cells assessed as activation of caspase-3 at 5 uM by FITC-DEVD-FMK based flow cytometric analysis (reference value: 2.8%)
LNCaP = experiment: Antiproliferative activity against human LNCAP cells harboring wild type p53 by MTT assay; type: functional, cell-based; how it was run: as §2
T-24 [7] = experiment: Induction of apoptosis in human T24 cells assessed as necrotic cells at 1 uM by Annexin V-FITC/propidium iodide based flow cytometric analysis (reference value: 8.53%); type: functional
T-24 [8] = experiment: Induction of apoptosis in human T24 cells assessed as late apoptotic cells at 1 uM by Annexin V-FITC/propidium iodide based flow cytometric analysis (reference value: 0.193%); type: functional
Mus musculus = experiment: Induction of phospho-p53 expression in BALB/C nude mouse xenografted with human T24 cells at 6 to 12 mg/kg, ip administered every 2 days for 16 days by immunoblot analysis
[9] = molecular target: Cellular tumor antigen p53 (Homo sapiens) (UniProt P04637); experiment: Induction of phospho-p53 accumulation in human T24 cells assessed as disruption of Bak-Bcl-xl interaction up to 10 uM by coimmunoprecipitation assay; type: cell-based
T-24 [10] = experiment: Effect on light absorption in human T24 cells up to 10 uM after 1 hr at 490 nanometer; type: functional, cell-based
How it was run: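 T24 cells treated at 1−10 μM for 1 h, then absorbance read at 490 nm to check for interference with the MTT read-out.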

[11] = molecular target: Cellular tumor antigen p53 (Homo sapiens) (UniProt P04637); experiment: Activation of p53 in human T24 cells assessed as increase in cyclinE-CDK2 complex formation up to 10 uM after 24 hrs by Western blot analysis; type: cell-based; how it was run: as §1
T-24 [12] = experiment: Induction of apoptosis in human T24 cells assessed as increase in bax level up to 10 uM after 24 hrs by Western blot analysis; type: functional, cell-based
How it was run: (§3)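 T24 cells (3 × 10^5 per well) grown to 85–95% confluence, then exposed 24 h to 0–10 μM. Whole-cell extracts run on SDS-PAGE and blotted to nitrocellulose. Probed with the indicated antibodies and AP-linked anti-rabbit IgG, with ECL detection. Blots stripped and reprobed for β-actin as loading control.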

T-24 [13] = experiment: Effect on cell cycle distribution in human T24 cells assessed as late necrotic cells at 5 uM after 1 hr by Annexin V-FITC/propidium iodide staining based FACS analysis (reference value: 1.71%); type: functional
T-24 [14] = experiment: Effect on cell cycle distribution in human T24 cells assessed as late apoptotic cells at 5 uM after 1 hr by Annexin V-FITC/propidium iodide staining based FACS analysis relative to control; type: functional
T-24 [15] = experiment: Effect on cell cycle distribution in human T24 cells assessed as live cells at 5 uM after 1 hr by Annexin V-FITC/propidium iodide staining based FACS analysis (reference value: 98.3%); type: functional
T-24 [16] = experiment: Effect on cell cycle distribution in human T24 cells assessed as early apoptotic cells at 10 uM after 1 hr by Annexin V-FITC/propidium iodide staining based FACS analysis relative to control; type: functional
T-24 [17] = experiment: Effect on p53 protein expression in human T24 cells up to 10 uM after 24 hrs by Western blot analysis; type: functional, cell-based; how it was run: as §3
DU-145 = experiment: Antiproliferative activity against human DU145 cells harboring p53 mutant by MTT assay; type: functional, cell-based; how it was run: as §2
J82 [18] = experiment: Cell cycle arrest in human J82 cells assessed as accumulation at G1 phase at 5 uM after 48 hrs by propidium iodide staining based FACS analysis (reference value: 42.29 %); type: functional
How it was run: (§4)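 Cells treated with 1−10 μM for 48 h, trypsinized, and fixed in 70% ethanol. Stained with 50 μg/mL propidium iodide and phase distribution analyzed by flow cytometry. Mean ± SD from three independent measurements.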

T-24 [19] = experiment: Induction of apoptosis in human T24 cells assessed as increase in […] level up to 10 uM after 24 hrs by Western blot analysis; type: functional, cell-based; how it was run: as §3
T-24 [20] = experiment: Induction of apoptosis in human T24 cells assessed as activation of caspase-3 at 1 uM by FITC-DEVD-FMK based flow cytometric analysis (reference value: 2.8%)
J82 [21] = experiment: Cell cycle arrest in human J82 cells assessed as accumulation at G2 phase at 5 uM after 48 hrs by propidium iodide staining based FACS analysis (reference value: 10.92 %); type: functional; how it was run: as §4
J82 [22] = experiment: Cell cycle arrest in human J82 cells assessed as accumulation at G2 phase at 10 uM after 48 hrs by propidium iodide staining based FACS analysis (reference value: 10.92 %); type: functional; how it was run: as §4
T-24 [23] = experiment: Induction of apoptosis in human T24 cells assessed as necrotic cells at 10 uM by Annexin V-FITC/propidium iodide based flow cytometric analysis (reference value: 8.53%); type: functional
MGC-803 = experiment: Antiproliferative activity against human MGC803 cells by MTT assay; type: functional, cell-based; how it was run: as §2
T-24 [24] = experiment: Induction of apoptosis in human T24 cells assessed as early apoptotic cells at 5 uM by Annexin V-FITC/propidium iodide based flow cytometric analysis (reference value: 1.79%); type: functional

## CN(C)CCNc1nn2c(=O)c3cc(Br)ccc3nc2c2ccccc12
Escherichia coli
  Activity: inactive
T-24 [1]
  Activity: inactive
[2]
  Activity: Dose-dependent effect
HeLa
  IC50: 6.1 µM
T-24 [3]
  Activity: 4.22%
[4]
  Activity: Active
T-24 [5]
  Activity: 0%
T-24 [6]
  Activity: 17.6%
LNCaP
  Activity: Active
T-24 [7]
  Activity: 6.77%
T-24 [8]
  Activity: 5.29%
Mus musculus
  Activity: Active
[9]
  Activity: Active
T-24 [10]
  Activity: inactive
[11]
  Activity: Active
T-24 [12]
  Activity: Active
T-24 [13]
  Activity: 10.6%
T-24 [14]
  Activity: 0%
T-24 [15]
  Activity: 89.4%
T-24 [16]
  Activity: 0%
T-24 [17]
  Activity: inactive
DU-145
  Activity: inactive
J82 [18]
  Activity: 17.78%
T-24 [19]
  Activity: Active
T-24 [20]
  Activity: 7%
J82 [21]
  Activity: 38.21%
J82 [22]
  Activity: 23.67%
T-24 [23]
  Activity: 8.1%
MGC-803
  IC50: 4.29 µM
T-24 [24]
  Activity: 26.4%
